≈ marks a conversion by molar mass, not a printed value.

Usually IC50 stands for the concentration that inhibits the measured activity by half. Usually AUC(0-inf) stands for total exposure, with the tail of the curve extrapolated. A high value points to high exposure.

For data set [1], the system named is Klebsiella pneumoniae. In words: Inhibition of VIM-27/CTX-M-15/SHV-11/OXA-1 in Klebsiella pneumoniae CDC-0040 assessed as piperacillin antibacterial activity at 16 ug/ml after 16 to 20 hrs by CLSI-based microbroth dilution method.
Data set [2] in a line: Inhibition of bacterial AmpC using nitrocefin as substrate preincubated for 15 mins followed by susbtrate addition and measured after 10 mins by spectrophotometric method. More on the design: species or system Bacteria.
In data set [3] the test system is Klebsiella pneumoniae. Kind of data set: Inhibition of KPC-2/SHV12/TEM-1 in Klebsiella pneumoniae CDC-0361 assessed as meropenem antibacterial activity at 4 ug/ml after 16 to 20 hrs by CLSI-based microbroth dilution method (reference value: […] ug/ml). (In general: In broth dilution the organism is exposed to a series of concentrations in liquid medium.)
The nature of data set [4]: Inhibition of bacterial IMP-1 using nitrocefin as substrate preincubated for 15 mins followed by susbtrate addition and measured after 10 mins by spectrophotometric method. More on the design: species or system Bacteria.
The subject of data set [5] is Klebsiella pneumoniae. In words: Inhibition of OXA-232/OXA-9/TEM-1A/CTX-M-15/OXA-1 in Klebsiella pneumoniae CDC-0066 assessed as meropenem antibacterial activity at 4 ug/ml after 16 to 20 hrs by CLSI-based microbroth dilution method (reference value: […] ug/ml).
Data set [6] deals with Klebsiella pneumoniae. Kind of data set: Inhibition of VIM-27/CTX-M-15/SHV-11/OXA-1 in Klebsiella pneumoniae CDC-0040 assessed as meropenem antibacterial activity at 4 ug/ml after 16 to 20 hrs by CLSI-based microbroth dilution method.
Data set [7] is described as follows: Inhibition of bacterial NDM-1 using cefepime as substrate preincubated for 15 mins followed by susbtrate addition and measured after 10 mins by spectrophotometric method. More on the design: species or system Bacteria.
Data set [8] has as its system Escherichia coli. In words: Inhibition of NDM in Escherichia coli CDC-0452 assessed as piperacillin antibacterial activity at 16 ug/ml after 16 to 20 hrs by CLSI-based microbroth dilution method (Rvb > […] ug/ml).
In data set [9] the test system is Pseudomonas aeruginosa. In words: Inhibition of VIM in Pseudomonas aeruginosa CDC-0457 assessed as meropenem antibacterial activity at 4 ug/ml after 16 to 20 hrs by CLSI-based microbroth dilution method.
Data set [10] deals with Klebsiella pneumoniae ATCC BAA-1705. Kind of data set: Inhibition of KPC-2 in Klebsiella pneumoniae ATCC BAA 1705 assessed as meropenem antibacterial activity at 4 ug/ml after 16 to 20 hrs by CLSI-based microbroth dilution method (reference value: […] ug/ml).
The subject of data set [11] is Pseudomonas aeruginosa. In words: Inhibition of VIM in Pseudomonas aeruginosa CDC-0457 assessed as piperacillin antibacterial activity at 16 ug/ml after 16 to 20 hrs by CLSI-based microbroth dilution method.
The subject of data set [12] is Pseudomonas aeruginosa. In words: Inhibition of VIM in Pseudomonas aeruginosa CDC-0457 assessed as cefepime antibacterial activity at 8 ug/ml after 16 to 20 hrs by CLSI-based microbroth dilution method.
Data set [13] relates to Klebsiella pneumoniae. Kind of data set: Inhibition of OXA-232/OXA-9/TEM-1A/CTX-M-15/OXA-1 in Klebsiella pneumoniae CDC-0066 assessed as cefepime antibacterial activity at 8 ug/ml after 16 to 20 hrs by CLSI-based microbroth dilution method (Rvb > […] ug/ml).
In data set [14] the test system is Pseudomonas aeruginosa. Kind of data set: Inhibition of KPC-2/PDC-42 in Pseudomonas aeruginosa CDC-0356 assessed as piperacillin antibacterial activity at 16 ug/ml after 16 to 20 hrs by CLSI-based microbroth dilution method (Rvb > […] ug/ml).
The nature of data set [15]: Inhibition of bacterial OXA-48 using nitrocefin as substrate preincubated for 15 mins followed by susbtrate addition and measured after 10 mins by spectrophotometric method. The arrangement: species or system Bacteria.
Data set [16] is described as follows: Inhibition of bacterial KPC-2 using imipenem as substrate preincubated for 15 mins followed by susbtrate addition and measured after 10 mins by spectrophotometric method. More on the design: species or system Bacteria.
For data set [17], the system named is Klebsiella pneumoniae. Kind of data set: Inhibition of OXA-232/OXA-9/TEM-1A/CTX-M-15/OXA-1 in Klebsiella pneumoniae CDC-0066 assessed as piperacillin antibacterial activity at 16 ug/ml after 16 to 20 hrs by CLSI-based microbroth dilution method (Rvb > […] ug/ml).
The subject of data set [18] is Escherichia coli. In words: Inhibition of NDM-1/CMY-6/OXA-1 in Escherichia coli CDC-0055 assessed as meropenem antibacterial activity at 4 ug/ml after 16 to 20 hrs by CLSI-based microbroth dilution method (reference value: […] ug/ml).
Data set [19] concerns Klebsiella pneumoniae. In words: Inhibition of KPC-2/SHV12/TEM-1 in Klebsiella pneumoniae CDC-0361 assessed as piperacillin antibacterial activity at 16 ug/ml after 16 to 20 hrs by CLSI-based microbroth dilution method (Rvb > […] ug/ml).
A short description of data set [20]: Inhibition of bacterial SHV-5 using cefotaxime as substrate preincubated for 15 mins followed by susbtrate addition and measured after 10 mins by spectrophotometric method. The arrangement: species or system Bacteria.
For data set [21], the system named is Escherichia coli. In words: Inhibition of NDM in Escherichia coli CDC-0452 assessed as cefepime antibacterial activity after 16 to 20 hrs by CLSI-based microbroth dilution method (reference value: […] ug/ml).
Data set [22] has as its system Pseudomonas aeruginosa. In words: Inhibition of KPC-2/PDC-42 in Pseudomonas aeruginosa CDC-0356 assessed as meropenem antibacterial activity at 4 ug/ml after 16 to 20 hrs by CLSI-based microbroth dilution method (reference value: […] ug/ml).
The subject of data set [23] is Pseudomonas aeruginosa. In words: Inhibition of KPC-2/PDC-42 in Pseudomonas aeruginosa CDC-0356 assessed as cefepime antibacterial activity at 8 ug/ml after 16 to 20 hrs by CLSI-based microbroth dilution method (Rvb > […] ug/ml).
In data set [24] the test system is Klebsiella pneumoniae ATCC BAA-1705. In words: Inhibition of KPC-2 in Klebsiella pneumoniae ATCC BAA 1705 assessed as piperacillin antibacterial activity at 16 ug/ml after 16 to 20 hrs by CLSI-based microbroth dilution method (Rvb > […] ug/ml).
Data set [25] can be described thus: Inhibition of bacterial CMY-2 using nitrocefin as substrate preincubated for 15 mins followed by susbtrate addition and measured after 10 mins by spectrophotometric method. More on the design: species or system Bacteria.
Data set [26] relates to Klebsiella pneumoniae. Kind of data set: Inhibition of VIM-27/CTX-M-15/SHV-11/OXA-1 in Klebsiella pneumoniae CDC-0040 assessed as cefepime antibacterial activity at 8 ug/ml after 16 to 20 hrs by CLSI-based microbroth dilution method.
Data set [27] concerns Escherichia coli. In words: Inhibition of NDM-1/CMY-6/OXA-1 in Escherichia coli CDC-0055 assessed as cefepime antibacterial activity at 8 ug/ml after 16 to 20 hrs by CLSI-based microbroth dilution method. The essentials: (§1)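 MDR β-lactamase-producing Gram-negative clinical isolates. […] MIC was reported as the inhibitor concentration that restores the partner's antibacterial activity.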

Data set [28] concerns Escherichia coli. In words: Inhibition of NDM in Escherichia coli CDC-0452 assessed as meropenem antibacterial activity at 4 ug/ml after 16 to 20 hrs by CLSI-based microbroth dilution method (reference value: […] ug/ml).
The nature of data set [29]: Inhibition of bacterial CTX-M-15 using cefotaxime as substrate preincubated for 15 mins followed by susbtrate addition and measured after 10 mins by spectrophotometric method. More on the design: species or system Bacteria.
Data set [30] in a line: Inhibition of bacterial OXA-1 using nitrocefin as substrate preincubated for 15 mins followed by susbtrate addition and measured after 10 mins by spectrophotometric method. The arrangement: species or system Bacteria.
Data set [31] has as its system Klebsiella pneumoniae. In words: Inhibition of KPC-2/SHV12/TEM-1 in Klebsiella pneumoniae CDC-0361 assessed as cefepime antibacterial activity at 8 ug/ml after 16 to 20 hrs by CLSI-based microbroth dilution method (reference value: […] ug/ml).
The nature of data set [32]: Inhibition of bacterial VIM-2 using nitrocefin as substrate preincubated for 15 mins followed by susbtrate addition and measured after 10 mins by spectrophotometric method. The arrangement: species or system Bacteria. The procedure, abridged: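 Purified β-lactamase inhibition. IC50 values are the average of duplicates unless otherwise indicated.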
Data set [33] deals with Escherichia coli. In words: Inhibition of NDM-1/CMY-6/OXA-1 in Escherichia coli CDC-0055 assessed as piperacillin antibacterial activity at 16 ug/ml after 16 to 20 hrs by CLSI-based microbroth dilution method. The essentials:
as §1

The nature of data set [34]: AUC (infinity) in mouse at 10 mg/kg, iv after 1 to 6 hrs by LC-MS/MS analysis. It counts as ADME, organism-based. Conditions: in vivo. The arrangement: dose 10 mg/kg, time infinity, route intravenous.

Turning to `O=C(O)C[C@@H]1CC[C@H](NC(=O)Cc2cccs2)B(O)O1` [VABORBACTAM], the MIC in data set [1] was more than 16 µg/mL; in data set [3], 0.06 µg/mL (≈ 0.202 µM); in [5], more than 16 µg/mL; in [6] it was more than 16 µg/mL; in data set [8], more than 16 µg/mL; in data set [9] it was more than 16 µg/mL. Also, the MIC is 0.03 µg/mL (≈ 0.101 µM) in data set [10]; more than 16 µg/mL in [11]; more than 16 µg/mL in [12]; more than 16 µg/mL in data set [13]; more than 16 µg/mL in [14]; more than 16 µg/mL in [17]. Further, the MIC in data set [18] is more than 16 µg/mL; in [19], more than 16 µg/mL; in data set [21], more than 16 µg/mL; in data set [22] it was 8 µg/mL (≈ 26.9 µM); in data set [23] it was more than 16 µg/mL; in [24] it was more than 16 µg/mL. For the same compound, the MIC in data set [26], in [27], in data set [28], in data set [31] and in [33] was more than 16 µg/mL in each case. The IC50 in [2] was 0.09 µM; in [4] it was more than 100 µM; in data set [7], more than 100 µM; in [15] it was 38.8 µM; in [16], 0.1 µM; in data set [20], 0.44 µM. The IC50 in [25] is 0.22 µM; in data set [29] it was 0.42 µM; in data set [30], 7.9 µM; in data set [32] it was more than 100 µM.
In data set [34], `CO/N=C(\C(=O)N[C@@H]1C(=O)N2C(C(=O)[O-])=C(C[N+]3(C)CCCC3)CS[C@H]12)c1csc(N)n1` gave an area under the curve AUC(0-inf) of 15800 ng·h/mL.
